This note sets out measurements from ChEMBL document CHEMBL1152423, “Development of N-[11C]methylamino 4-hydroxy-2(1H)-quinolone derivatives as PET radioligands for the glycine-binding site of NMDA receptors” (Bioorg Med Chem, 2009).

Each structure is given as a SMILES string. Active and inactive are the calls of the source. The calls are words filed in the database; no cut-off is given here.

The target in data set [1] is Glutamate NMDA receptor. Briefly: Displacement of [3H]MDL-105519 from glycine binding site of NMDA receptor in rat cortical membrane by liquid scintillation counting. The format is cell membranes. The procedure, abridged: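 Washed rat cortical membranes in 50 mM Tris–HCl (pH 8.0) were incubated 45 min at 4 °C with [3H]MDL-105,519 (2 nM) plus buffer or displacer. Nonspecific binding was defined with excess unlabeled glycine. Samples were filtered on GF/B, washed three times with ice-cold buffer, and counted by liquid scintillation. Ki came from three determinations, each in triplicate.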
A general note: Displacement assays read how much labelled ligand stays bound in the presence of the test substance.

The nature of data set [2]: Ratio of drug level in cerebellum to blood of ddY mouse at 7.4 MBq, iv after 30 mins. The format is ADME, organism-based. The procedure, abridged:
(§1)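 ddY mice (35–45 g) received about 7.4 MBq of [11C]radioligand in 0.2 ml into the tail vein and were decapitated at 1 or 30 min. Blood, cerebrum and cerebellum were gamma-counted with decay correction and expressed as % injected dose/g; tissue/blood ratios were derived. n=3 or 5.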

For data set [3], the system named is Blood. Briefly: Biodistribution in ddY mouse blood assessed per gram of tissue at 7.4 MBq, iv after 1 min by gamma counting. The format is ADME, organism-based. The following applies: in vivo. A digest of the protocol:
as §1

The test system of data set [4] is Blood. Briefly: Biodistribution in ddY mouse blood assessed per gram of tissue at 7.4 MBq, iv after 30 mins by gamma counting. The format is ADME, organism-based. The settings on record: in vivo, 0.5 h. A digest of the protocol: as §1
Data set [5] can be described thus: Biodistribution in ddY mouse cerebrum assessed per gram of tissue at 7.4 MBq, iv after 30 mins by gamma counting. The format is ADME, organism-based. The following applies: in vivo, 0.5 h. The procedure, abridged:
as §1

Data set [6] in a line: Biodistribution in ddY mouse cerebrum assessed per gram of tissue at 7.4 MBq, iv after 1 min by gamma counting. The format is ADME, organism-based. The following applies: in vivo. A digest of the protocol: as §1
The nature of data set [7]: Ratio of drug level in cerebrum to blood of ddY mouse at 7.4 MBq, iv after 1 min. The format is ADME, organism-based. A digest of the protocol:
as §1

The subject of data set [8] is Cerebellum. Briefly: Biodistribution in ddY mouse cerebellum assessed per gram of tissue at 7.4 MBq, iv after 30 mins by gamma counting. The following applies: in vivo, 0.5 h. The format is ADME, organism-based. The procedure, abridged:
as §1

For data set [9], the system named is Cerebellum. Briefly: Biodistribution in ddY mouse cerebellum assessed per gram of tissue at 7.4 MBq, iv after 1 min by gamma counting. The format is ADME, organism-based. The following applies: in vivo. A digest of the protocol:
as §1

Data set [10] is described as follows: Ratio of drug level in cerebellum to blood of ddY mouse at 7.4 MBq, iv after 1 min. The format is ADME, organism-based. The procedure, abridged: as §1
Data set [11] is described as follows: Ratio of drug level in cerebrum to blood of ddY mouse at 7.4 MBq, iv after 30 mins. The format is ADME, organism-based. A digest of the protocol: as §1
Data set [12] has as its target T1, Glutamate NMDA receptor (Rattus norvegicus) (UniProt P35439+Q00959+Q00960+Q00961+Q62645+Q8VHN2+Q9R1M7). Briefly: Binding affinity to glycine binding site of NMDA receptor in thalamus of rat brain by autoradiography. The format is tissue-based. The following applies: tested as the 11C-labelled form. The procedure, abridged:
(§2)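 Rat brain sagittal sections were preincubated 30 min at 25 °C in 50 mM Tris–HCl (pH 7.4), then incubated 30 min at 25 °C with the [11C]radioligand (1.59–2.13 nM). Sections were rinsed twice for 3 min in cold buffer, dipped in cold water, dried, and exposed to imaging plates for 60 min. Nonspecific binding was taken with the corresponding unlabeled ligand; specific binding is given per region.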

The target in data set [13] is T1, Glutamate NMDA receptor (Rattus norvegicus). Briefly: Binding affinity to glycine binding site of NMDA receptor in hippocampus of rat brain by autoradiography in presence of glycine. The format is tissue-based. The following applies: tested as the 11C-labelled form. A digest of the protocol: (§3)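 Hippocampal binding on rat brain slices: 30 min at 25 °C in 50 mM Tris–HCl (pH 7.4) with [11C]radioligand (1.59–2.13 nM), with or without a glycine-site drug (agonists at 1 mM). Slices were rinsed, dried and exposed to imaging plates for 60 min. PSL with drug was divided by PSL without drug to give % total binding, averaged over at least triplicate sections from three animals.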

For data set [14] the target is unchanged. Briefly: Binding affinity to glycine binding site of NMDA receptor in cerebral cortex of rat brain by autoradiography. The format is tissue-based. The following applies: tested as the 11C-labelled form. The procedure, abridged: as §2
The target is the same in data set [15]. Briefly: Binding affinity to glycine binding site of NMDA receptor in hippocampus of rat brain by autoradiography in presence of glycine-site antagonist MDL-105519. The format is tissue-based. The settings on record: tested as the 11C-labelled form. A digest of the protocol: as §3
For data set [16] the target is unchanged. Briefly: Binding affinity to glycine binding site of NMDA receptor in hippocampus of rat brain by autoradiography in presence of glycine-site antagonist methoxy-MDL-104653. The format is tissue-based. The settings on record: tested as the 11C-labelled form. A digest of the protocol:
as §3

Data set [17] shares this target. Briefly: Binding affinity to glycine binding site of NMDA receptor in cerebellum of rat brain by autoradiography. The format is tissue-based. The settings on record: tested as the 11C-labelled form. A digest of the protocol:
as §2

Data set [18] shares this target. Briefly: Binding affinity to glycine binding site of NMDA receptor in striatum of rat brain by autoradiography. The format is tissue-based. The settings on record: tested as the 11C-labelled form. The procedure, abridged:
as §2

The target is the same in data set [19]. Briefly: Binding affinity to glycine binding site of NMDA receptor in hippocampus of rat brain by autoradiography. The format is tissue-based. The following applies: tested as the 11C-labelled form. The procedure, abridged:
as §2

For data set [20] the target is unchanged. Briefly: Binding affinity to glycine binding site of NMDA receptor in hippocampus of rat brain by autoradiography in presence of glycine-site agonist D-serine. The following applies: tested as the 11C-labelled form. The format is tissue-based. A digest of the protocol:
as §3

Data set [21] shares this target. Briefly: Binding affinity to glycine binding site of NMDA receptor in hippocampus of rat brain by autoradiography in presence of glycine-site antagonist L-703717. The format is tissue-based. The settings on record: tested as the 11C-labelled form. A digest of the protocol: as §3
Data set [22] can be described thus: Plasma protein binding in rat at 0.67 to 0.89 […] after 30 mins by ultrafiltration. The format is ADME, cell-free. The following applies: read-out: PPB (converted). A digest of the protocol: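 Rat serum was diluted 10-fold in 66 mM phosphate buffer (pH 7.4) containing [11C]radioligand (0.67–0.89 MBq) and incubated 30 min at 30 °C. It was then ultrafiltered by centrifugation at 2000 rpm for 15 min. Radioactivity in whole plasma and in filtrate was counted to give % bound (mean, n=3).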

In data set [23] the target is Glutamate NMDA receptor. Briefly: Binding affinity to glycine binding site of NMDA receptor in rat brain. The format is tissue-based.
Data set [24] is described as follows: n-Octanol-sodium phosphate buffer partition coefficient, log D at pH 7.4 after 15 mins by shake-flask method. The format is physicochemical. The procedure, abridged:
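Compound (1–2 mg) was shaken 15 min at ambient temperature in n-octanol and 10 mM phosphate buffer (pH 7.4). The mixture was centrifuged at 2500 rpm for 5 min, and both layers were analysed by HPLC (n=3).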

A short description of data set [25]: Biodistribution in mouse cerebrum assessed per gram of tissue at 7.4 MBq, iv after 1 min by gamma counting. The settings on record: in vivo. The format is ADME, organism-based.
Data set [26] relates to Blood. Briefly: Biodistribution in mouse blood assessed per gram of tissue at 7.4 MBq, iv after 1 min by gamma counting. The format is ADME, organism-based. The following applies: in vivo.
The nature of data set [27]: Ratio of drug level in cerebrum to blood of mouse at 7.4 MBq, iv after 1 min. The format is ADME, organism-based. The procedure, abridged: (§4)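 ddY mice (35–45 g) received ca. 7.4 MBq ¹¹C-labelled ligand (0.2 ml) by tail-vein injection and were decapitated at 1 min. Cerebrum and cerebellum were dissected, and radioactivity was gamma-counted with decay correction and expressed as % injected dose per gram tissue. The value is the tissue-to-blood ratio of % dose/g.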

The nature of data set [28]: Ratio of drug level in cerebellum to blood of mouse at 7.4 MBq, iv after 1 min. The format is ADME, organism-based. A digest of the protocol: as §4
In data set [29] the test system is Cerebellum. Briefly: Biodistribution in mouse cerebellum assessed per gram of tissue at 7.4 MBq, iv after 1 min by gamma counting. The settings on record: in vivo. The format is ADME, organism-based.

A word on the Ki: it is a measure of affinity in units of concentration, obtained from inhibition or displacement. A high value points to a looser hold on the target. `COc1cccc(-c2c(O)c3c(N(C)C)cc(Cl)cc3[nH]c2=O)c1`: the Ki at Glutamate NMDA receptor [1] is 566 nM. That is a sub-micromolar value.
On the same count and under the same terms, as for `CNc1cc(Cl)cc2[nH]c(=O)c(-c3cccc(OC)c3)c(O)c12`, the figure is 715 nM.
Usually Kp stands for tissue or fluid exposure divided by exposure in the circulation. Turning to `CCc1cc(Cl)cc2[nH]c(=O)c(-c3cccc(O[11CH3])c3)c(O)c12`, the Kp at 0.5 h in [2] turned out to be 0.042; in [11] it was 0.03. Moreover, the Drug uptake in the data set with Blood [3] was determined as 29.16 %ID; in the data set with Blood [4], 10.66 %ID/g; in data set [5], 0.32 %ID/g; in [6], 0.5 %ID; in the data set with Cerebellum [8] it was 0.44 %ID/g; in the data set with Cerebellum [9] it was 0.72 %ID. For the same molecule, the Kp at 1 min was found to be 0.018 in data set [7] and 0.026 in [10].
On to `CCc1cc(Cl)cc2[nH]c(=O)c(-c3cccc(NC)c3)c(O)c12`, for which the outcome in data set [12], in data set [14] and in data set [18] was Active. Moreover, the Activity in data set [13] worked out at 59%; in [15], 64%; in [16], 64%; in data set [17] it was 75%; in [19], 89%; in data set [20] it was 59%. The Activity in data set [21] was 64%. On Glutamate NMDA receptor [1], this molecule came in with a Ki of 11.8 nM.
In the case of `CCc1cc(Cl)cc2[nH]c(=O)c(-c3cccc(OC)c3)c(O)c12`, in [22], the fraction unbound at 0.5 h was 0.06. On Glutamate NMDA receptor [23], this molecule showed a Ki of 7.2 nM.
One may read the logD as the decadic logarithm of the distribution of all forms, ionised or not, between an organic phase and buffer at a given pH. `COc1ccc(Cc2cccc(-c3c(O)c4ccc(Cl)cc4[nH]c3=O)c2)cc1`: in data set [22], the fraction unbound at 0.5 h was 0.06. Further, the logD at 0.25 h in data set [24] came out at 3.47. Also, at Glutamate NMDA receptor [1], the Ki turned out to be 5.12 nM.
`[11CH3]Oc1ccc(Cc2cccc(-c3c(O)c4ccc(Cl)cc4[nH]c3=O)c2)cc1`: the Drug uptake in [25] stood at 0.32 %ID; with Blood [26] it was 8.37 %ID; with Blood [4] it was 3.46 %ID/g; in [5], 0.2 %ID/g; in the data set on Cerebellum [29] it was 0.36 %ID; in the data set with Cerebellum [8], 0.24 %ID/g. Further, the Kp at 0.5 h was 0.068 in data set [2] and 0.051 in data set [11]. The Kp at 1 min in [27] was 0.038; in data set [28] it was 0.043.
On to `[11CH3]Nc1ccc(Cc2cccc(-c3c(O)c4ccc(Cl)cc4[nH]c3=O)c2)cc1`, for which the results for the Kp at 0.5 h in data set [2] and in data set [11] were 0.058 and 0.043, respectively. The Drug uptake came out at 13.08 %ID with Blood [3]; 3.93 %ID/g in the data set with Blood [4]; 0.17 %ID/g in [5]; 0.4 %ID in [6]; 0.23 %ID/g with Cerebellum [8]; 0.48 %ID in the data set on Cerebellum [9]. Besides, the Kp at 1 min stood at 0.031 in [7] and 0.037 in [10].
